{"source": "ChEMBL document CHEMBL5705886", "about": "“GSK1070916, a potent Aurora B/C kinase inhibitor with broad antitumor activity in tissue culture cells and human tumor xenograft models” (Mol Cancer Ther, 2009)", "key": {"[1]": {"system": "DB", "test": "Antiproliferative activity against human DB cells assessed as inhibition of cell viability measured for 6 to 7 days by cell titer glo assay", "type": "functional, cell-based", "in_short": "(§1)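 Tumor lines plated in recommended growth media, overnight at 37°C, 5% CO2, then given serial dilutions; a T=0 plate read with CellTiter-Glo at dosing. After 6–7 d of exposure, viability read by CellTiter-Glo luminescence. No-cell wells subtracted, data expressed as % of DMSO control.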"}, "[2]": {"test": "Antiproliferative activity against human DND41 cells assessed as inhibition of cell viability measured for 6 to 7 days by cell titer glo assay", "type": "functional, cell-based", "in_short": "as §1"}, "[3]": {"test": "Antiproliferative activity against HUVEC cells assessed as reduction in cell viability measured after 6 days by cell titer glo assay", "type": "toxicity, cell-based", "details": "human", "in_short": "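HUVECs (primary) in EGM-2 with 2% FBS and supplements, assayed in cycling and nonproliferating states. Cycling: 500 cells/well seeded 1 d before dosing. Nonproliferating: 35,000 cells in half-area wells seeded 4 d ahead, fresh media next day and media changed 1 d before dosing. 2-fold dilutions 20000 to 0.15 nmol/L, 6 d at 37°C, 5% CO2. CellTiter-Glo 30 min, background-subtracted, % of DMSO control.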"}, "[4]": {"system": "Toledo", "test": "Antiproliferative activity against human Toledo cells assessed as inhibition of cell viability measured for 6 to 7 days by cell titer glo assay", "type": "functional, cell-based", "in_short": "(§2)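 Cells seeded in recommended growth medium, held overnight at 37°C in 5% CO2, then exposed to serial dilutions of inhibitor for 6–7 d. A time-zero plate was read with CellTiter-Glo at dosing. Luminescent viability read at the end. No-cell wells subtracted as background, data expressed as percent of DMSO control.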"}, "[5]": {"system": "ML-2", "test": "Antiproliferative activity against human ML-2 cells assessed as inhibition of cell viability measured for 6 to 7 days by cell titer glo assay", "type": "functional, cell-based", "in_short": "(§3)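 Cells seeded in recommended growth medium, incubated overnight at 37°C in 5% CO2, then exposed to serial dilutions of inhibitor for 6–7 d. A parallel plate was read with CellTiter-Glo at compound addition as a T=0 value. The luminescent viability readout had no-cell background subtracted and was expressed as % of DMSO control.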"}, "[6]": {"system": "SR", "test": "Antiproliferative activity against human SR cells assessed as inhibition of cell viability measured for 6 to 7 days by cell titer glo assay", "type": "functional, cell-based", "in_short": "as §2"}, "[7]": {"system": "SW-620", "test": "Antitumor activity in human SW620 cells xenografted in SCID mouse assessed as reduction in tumor growth at 25 to 100 mg/kg, ip administered once daily for 5 consecutive days with 2 days off scheduled for 3 cycles measured upto 60 days", "type": "functional, organism-based", "details": "dose 25-100 mg/kg, time 60.0 day"}, "[8]": {"system": "MV-4-11 (human)", "test": "Antitumor activity in human MV-4-11 cells xenografted in NOD-SCID mouse assessed as median survival time at 10 mg/kg, ip administered once daily for 5 consecutive days with 2 days off scheduled for 3 cycles measured upto 120 days", "details": "time <= 120 day"}, "[9]": {"system": "HeLa", "test": "Antiproliferative activity against human HeLa cells assessed as inhibition of cell viability measured for 6 to 7 days by cell titer glo assay", "type": "functional, cell-based", "in_short": "as §3"}, "[10]": {"test": "Antiproliferative activity against human SKW-3 cells assessed as inhibition of cell viability measured for 6 to 7 days by cell titer glo assay", "type": "functional, cell-based", "details": "SKW3", "in_short": "as §2"}, "[11]": {"test": "Antiproliferative activity against human Hs 445 cells assessed as inhibition of cell viability measured for 6 to 7 days by cell titer glo assay", "type": "functional, cell-based", "in_short": "as §3"}, "[12]": {"system": "Pfeiffer", "test": "Antiproliferative activity against human Pfeiffer cells assessed as inhibition of cell viability measured for 6 to 7 days by cell titer glo assay", "type": "functional, cell-based", "in_short": "as §2"}, "[13]": {"system": "SK-MEL-2", "test": "Antiproliferative activity against human SK-MEL-2 cells assessed as inhibition of cell viability measured for 6 to 7 days by cell titer glo assay", "type": "functional, cell-based", "in_short": "as §2"}, "[14]": {"system": "K562", "test": "Antitumor activity in human K562 cells xenografted in SCID mouse assessed as reduction in tumor growth at 100 mg/kg, ip administered once daily for 5 consecutive days with 2 days off scheduled for 3 cycles measured upto 60 days", "type": "functional, organism-based", "details": "time 60.0 day"}, "[15]": {"system": "U2OS", "test": "Antiproliferative activity against human U2OS cells assessed as inhibition of cell viability measured for 6 to 7 days by cell titer glo assay", "type": "functional, cell-based"}, "[16]": {"system": "HT-29", "test": "Antiproliferative activity against human HT-29 cells assessed as inhibition of cell viability measured for 6 to 7 days by cell titer glo assay", "type": "functional, cell-based", "in_short": "as §3"}, "[17]": {"system": "MDA-MB-231", "test": "Antiproliferative activity against human MDA-MB-231 cells assessed as inhibition of cell viability measured for 6 to 7 days by cell titer glo assay", "type": "functional, cell-based", "in_short": "as §3"}, "[18]": {"system": "COLO 320DM", "test": "Antiproliferative activity against human COLO 320DM cells assessed as inhibition of cell viability measured for 6 to 7 days by cell titer glo assay", "type": "functional, cell-based", "in_short": "as §1"}, "[19]": {"test": "Antiproliferative activity against human BC1 cell line assessed as inhibition of cell viability measured for 6 to 7 days by cell titer glo assay", "type": "functional, cell-based", "in_short": "as §1"}, "[20]": {"test": "Toxicity in SCID nude mouse xenografted with human NCI-H460 cells assessed as body weight loss at 25 to 100 mg/kg, ip administered once daily for 5 consecutive days with 2 days off scheduled for 3 cycles measured upto 60 days relative to control", "type": "organism-based", "details": "in vivo, 1440 h, dose 25-100 mg/kg, time < 60 day"}, "[21]": {"system": "HEC-1B cell line", "test": "Antiproliferative activity against human HEC-1B cell line assessed as inhibition of cell viability measured for 6 to 7 days by cell titer glo assay", "type": "functional, cell-based", "in_short": "as §1"}, "[22]": {"system": "A549", "test": "Induction of mitotic alteration in human A549 cells formation of unorganized chromosomes at 12 to 330 nmol/L incubated for 24 hrs by immunofluorescent microscopy based analysis", "type": "functional, cell-based", "details": "dose lower […], dose upper 330.0 nmol/L"}, "[23]": {"test": "In vivo inhibition of Aurora B in human HCT-116 cells xenografted in athymic nude mouse assessed as reduction in HH3-S10 phosphorylation at 100 mg/kg, ip single dose measured upto 24 hrs relative to control", "type": "functional", "set-up": "scale not given: the % may be the effect or the level left"}, "[24]": {"system": "BXPC-3", "test": "Antiproliferative activity against human BXPC-3 cells assessed as inhibition of cell viability measured for 6 to 7 days by cell titer glo assay", "type": "functional, cell-based", "in_short": "as §1"}, "[25]": {"test": "Antiproliferative activity against human EB1 cells assessed as inhibition of cell viability measured for 6 to 7 days by cell titer glo assay", "type": "functional, cell-based", "in_short": "as §1"}, "[26]": {"system": "CRO-AP2", "test": "Antiproliferative activity against human CRO-AP2 cells assessed as inhibition of cell viability measured for 6 to 7 days by cell titer glo assay", "type": "functional, cell-based", "in_short": "as §1"}, "[27]": {"system": "T47D", "test": "Antiproliferative activity against human T47D cells assessed as inhibition of cell viability measured for 6 to 7 days by cell titer glo assay", "type": "functional, cell-based", "in_short": "as §2"}, "[28]": {"system": "CMK", "test": "Antiproliferative activity against human CMK cells assessed as inhibition of cell viability measured for 6 to 7 days by cell titer glo assay", "type": "functional, cell-based", "in_short": "as §1"}, "[29]": {"system": "A549", "test": "Antitumor activity in human A549 cells xenografted in nude mouse assessed as reduction in tumor growth at 25 to 100 mg/kg, ip administered once daily for 5 consecutive days with 2 days off scheduled for 3 cycles measured upto 60 days", "details": "dose 25-100 mg/kg, time <= 60.0 day"}, "[30]": {"test": "Antiproliferative activity against human CML-T1 cells assessed as inhibition of cell viability measured for 6 to 7 days by cell titer glo assay", "type": "functional, cell-based", "in_short": "as §1"}, "[31]": {"system": "MC116", "test": "Antiproliferative activity against human MC116 cells assessed as inhibition of cell viability measured for 6 to 7 days by cell titer glo assay", "type": "functional, cell-based", "in_short": "as §3"}}, "note": "pEC50: −log10 of the molar value. Activity calls are given as the source filed them. No cut-off for these calls is given here.", "data": [{"smiles": "CCn1cc(-c2ccnc3[nH]c(-c4cccc(CN(C)C)c4)cc23)c(-c2ccc(NC(=O)N(C)C)cc2)n1", "note": "[GSK-1070916]", "values": [{"measurement": "pEC50", "setting": "[1]", "result": 7.96}, {"measurement": "pEC50", "setting": "[2]", "result": 6.10}, {"measurement": "EC50 at 6 days", "setting": "[3]", "result": 3900, "unit": "nM"}, {"measurement": "pEC50", "setting": "[4]", "result": 7.82}, {"measurement": "pEC50", "setting": "[5]", "result": 8.30}, {"measurement": "pEC50", "setting": "[6]", "result": 8.52}, {"measurement": "Activity", "setting": "[7]", "result": "inactive"}, {"measurement": "MST", "setting": "[8]", "result": 70, "unit": "days"}, {"measurement": "pEC50", "setting": "[9]", "result": 7.89}, {"measurement": "pEC50", "setting": "[10]", "result": 8.30}, {"measurement": "pEC50", "setting": "[11]", "result": 8.30}, {"measurement": "pEC50", "setting": "[12]", "result": 8.40}, {"measurement": "pEC50", "setting": "[13]", "result": 8.70}, {"measurement": "Activity", "setting": "[14]", "result": "Active"}, {"measurement": "pEC50", "setting": "[15]", "result": 7.47}, {"measurement": "pEC50", "setting": "[16]", "result": 8.00}, {"measurement": "pEC50", "setting": "[17]", "result": 7.96}, {"measurement": "pEC50", "setting": "[18]", "result": 7.02}, {"measurement": "pEC50", "setting": "[19]", "result": 7.74}, {"measurement": "Activity", "setting": "[20]", "result": "< 15", "unit": "%"}, {"measurement": "pEC50", "setting": "[21]", "result": 8.40}, {"measurement": "Activity", "setting": "[22]", "result": "Active"}, {"measurement": "Activity", "setting": "[23]", "result": ">60", "unit": "%"}, {"measurement": "pEC50", "setting": "[24]", "result": 8.52}, {"measurement": "pEC50", "setting": "[25]", "result": 8.15}, {"measurement": "pEC50", "setting": "[26]", "result": 8.52}, {"measurement": "pEC50", "setting": "[27]", "result": 7.89}, {"measurement": "pEC50", "setting": "[28]", "result": 7.57}, {"measurement": "Activity", "setting": "[29]", "result": "Active"}, {"measurement": "pEC50", "setting": "[30]", "result": 8.52}, {"measurement": "pEC50", "setting": "[31]", "result": 8.10}]}]}
